Reference: ChEMBL document CHEMBL1142960, “Synthesis and structure-activity relationships for 2,4-dinitrobenzamide-5-mustards as prodrugs for the Escherichia coli nfsB nitroreductase in gene therapy” (J Med Chem, 2007)
Values after ≈ are worked out from the molar mass of the structure shown.

Key:
V79 [1] = experiment: Selectivity ratio of IC50 for V79 NTR-ve cells to IC50 for V79 NTRpuro cells; assay type: functional, Cricetulus griseus
WiDr [2] = experiment: Antiproliferative activity against human WiDr NTRneo cells after 18 hrs; assay type: functional, cell-based
[3] = Stability in alpha MEM at 37 degC after 24 hrs; assay type: physicochemical; conditions: read-out: Stability
Outline: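 Percent parent compound remaining, by HPLC, after holding in α-MEM with 5% fetal calf serum at 37 °C for 24 h.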

EMT6 [4] = experiment: Antiproliferative activity against mouse wild type EMT6 NTR-ve cells after 18 hrs; assay type: functional, cell-based; conditions: EMT6, 18 h
EMT6 [5] = experiment: Selectivity ratio of IC50 for EMT6 NTR-ve cells to IC50 forEMT6 NTRpuro cells; assay type: functional, Mus musculus
[6] = Solubility in alpha MEM; assay type: physicochemical
Outline: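 Solubility (mM) in α-MEM with 5% fetal calf serum at ambient temperature, measured by HPLC.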

[7] = Antiproliferative activity against human Skov3 NTRneo cells after 18 hrs; assay type: functional, cell-based; conditions: SK-OV-3, 18 h
V79 [8] = experiment: Antiproliferative activity against chinese hamster V79 NTRpuro cells after 18 hrs; assay type: functional, cell-based; conditions: Cricetulus griseus, V79, 18 h
[9] = Toxicity in ip dosed CD1 nude mouse in DMSO; assay type: organism-based; conditions: in vivo
Outline: (§1)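 Maximum tolerated dose (MTD) determined in CD-1 nude mice after a single i.p. injection of prodrug, given in the vehicle named in each line.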

[10] = Antiproliferative activity against human wild type Skov3 NTR-ve cells after 18 hrs; assay type: functional, cell-based
V79 [11] = experiment: Clonogenic survival of 3% V79 NTRpuro cells in co-cultures with 97% V79 NTRoua after 5 hrs by MCL assay; assay type: functional, Cricetulus griseus
Outline: (§2)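 Multicellular layer cocultures of 3% V79-NTRpuro activators and 97% V79oua NTR-ve targets (ouabain-resistant), exposed to prodrug for 5 h. MCLs were then trypsin-dissociated and plated in ouabain or puromycin selective media for clonogenic survival. C10 (10% survival) interpolated for activators and targets; AC/TC ratio derived. Mean with SEM or range over independent experiments.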

EMT6 [12] = experiment: Antitumor activity against mixed mouse EMT6/EMT6 NTRpuro cells injected in CD1 nude mouse assessed as cell kill at 133 umol/kg, ip in DMSO/PEG after 18 hrs; assay type: functional
WiDr [13] = experiment: Antitumor activity against human 100% WiDr NTRneo tumor cells injected in CD1 nude mouse assessed as growth delay at 133 umol/kg, ip in DMSO/PEG; assay type: functional
Outline: (§3)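 WiDr-NTRneo tumours (100% NTR+ve, or 1:9 NTR+ve:NTR-ve mixtures) in CD-1 nude mice, given a single i.p. dose at MTD. Read-out is median growth delay to 15 mm mean diameter, plus tumours not palpable 100 days after treatment. Aziridine given at 200 µmol/kg as positive control in every experiment.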

[14] = Partition coefficient at pH 7.4 by shake-flask method; assay type: physicochemical; conditions: octanol/water
Outline: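 Octanol-water partition coefficient by shake-flask at pH 7.4, reported with SEM.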

V79 [15] = experiment: Antiproliferative activity against chinese hamster wild-type V79 NTR-ve cells after 18 hrs; assay type: functional, cell-based; conditions: Cricetulus griseus, V79, 18 h
WiDr [16] = experiment: Antiproliferative activity against human wild type WiDr NTR-ve cells after 18 hrs; assay type: functional, cell-based
[17] = Toxicity in ip dosed CD1 nude mouse in DMSO/PEG; assay type: organism-based; conditions: in vivo; outline: as §1
WiDr [18] = experiment: Selectivity ratio of IC50 for WiDr NTR-ve cells to IC50 for WiDr NTRneo cells; assay type: functional, Homo sapiens
WiDr [19] = experiment: Antitumor activity against mixed human 10% WiDr NTRneo/ 90% WiDr tumor cells injected in CD1 nude mouse assessed as growth delay at 750 umol/kg, ip in DMSO; assay type: functional; outline: as §3
EMT6 [20] = experiment: Antiproliferative activity against mouse EMT6 NTRpuro cells after 18 hrs; assay type: functional, cell-based; conditions: EMT6, 18 h
[21] = Selectivity ratio of IC50 for Skov3 NTR-ve cells to IC50 for Skov3 NTRneo cells; assay type: functional, Homo sapiens
V79 [22] = experiment: Clonogenic survival of V79 NTRoua cells after 5 hrs by MCL assay; assay type: functional, Cricetulus griseus
V79 [23] = experiment: Clonogenic survival of 97% V79 NTRoua cells in co-cultures with 3% V79 NTRpuro cells after 5 hrs by MCL assay; assay type: functional, Cricetulus griseus; outline: as §2

In the case of `CS(=O)(=O)c1cc([N+](=O)[O-])c(C(N)=O)cc1N(CCBr)CCBr`, the “Ratio IC50” value (V79 [1]) is reported as 508, the IC50 (WiDr [2]) is reported as 0.58 µM and the remaining at 24 h [3] is reported as 63%. For the same compound, the IC50 (EMT6 [4]) was 39 µM, the “Ratio IC50” value (EMT6 [5]) was 490 and the solubility [6] was 70 µM (≈ 33.1 µg/mL). The IC50 [7] was 0.4 µM, the IC50 (V79 [8]) was 0.16 µM and the MTD [9] was 750 µmol/kg. For the same compound, the IC50 [10] was 86 µM, the Activity (V79 [11]) was 5.5 µM and the LCK (EMT6 [12]) was 2.24. The Activity (WiDr [13]) was >83 days, the logD [14] was 1.02 and the IC50 (V79 [15]) was 80 µM. The IC50 (WiDr [16]) was 37 µM, the MTD [17] was 133 µmol/kg and the “Ratio IC50” value (WiDr [18]) was 74. For the same compound, the Activity (WiDr [19]) was 36 days, the IC50 (EMT6 [20]) was 0.09 µM and the “Ratio IC50” value [21] was 265. For the same compound, the Activity (V79 [22]) was >100 µM and the Activity (V79 [23]) was 16 µM.
